# STEP block: STEP (human) phosphatase inhibition; P54829; AID 588621; hit rate 0.25% among 360,000; recombinant STEP, OMFP fluorogenic substrate, fluorescence; inhibition, % at 20 µM;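 active means inhibition at 20 µM, scaled per plate between control wells, above about 37%, limit read from the data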;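 further: 0% = DMSO with enzyme and substrate and 100% = substrate only without enzyme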
#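 System: isolated STEP enzyme; schedule: 20 min enzyme reaction at room temperature, protected from light; medium: Bis-Tris buffer pH 6.0, 2.5 mM DTT, 0.005% Tween 20; signal: fluorescence, 480/540 nm; dosing: single compound dose of 20 µM, 1% DMSO final; also added: OMFP substrate, 25 µM final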
# NadD block: inhibitors of Staphylococcus aureus NadD. purified NadD enzyme, colorimetric absorbance read-out. inhibition, % at 20 µM. hit rate 0.78% among 360,000. AID 602399; in the data active means inhibition above about 26%
# Scp1 inh: inhibitors of human Scp-1 phosphatase. Q9GZU7. Recombinant Scp1, phosphopeptide, malachite green phosphate absorbance. inhibition, % at 20 µM. AID 493091. hit rate 0.88% among 340,000;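 active means inhibition above about 50% at 20 µM, limit read from the data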;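 further: plate controls were DMSO wells with enzyme for no effect and wells lacking enzyme for full effect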
#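 Material – SCP-1 phosphatase catalytic domain, residues 76-261 · Buffer or medium – Acidic Tris acetate buffer with magnesium and detergent · Also added – Phospho 17-mer peptide substrate · Compound – single 20 µM dose, 1% DMSO · Times – 45 min room-temperature reaction, 5 min colour, 30 min stabiliser · Technique – Phosphate-binding colour reagent, absorbance read at 630 nm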
# DNMT1 block: blocks human DNA methyltransferase DNMT1; P26358; DNMT1 molecular beacon, Hinp1I cleavage, fluorescence; inhibition (reported as % activation of signal), % at 10 µM; hit rate 0.83% among 360,000; AID 588458; in the data active means inhibition above about 50%
# SUMO1 PPI mod: alters human SUMO1 binding to SIM partners; SUMO1 binding to a labelled peptide, TR-FRET, 1 h; hit rate 0.33% among 360,000; inhibition, % at 20 µM; in the data active means inhibition above about 37%
# LMPTP inh: LMPTP (human) inhibition. AID 651560. recombinant LMPTP-A, OMFP fluorogenic substrate, fluorescence intensity. hit rate 0.22% among 360,000. inhibition, % at 20 µM. P24666;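 active means compounds that cut the enzyme signal by at least half of the control window in the single-dose screen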;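 further: plate controls were DMSO wells with enzyme plus substrate for no effect and substrate without enzyme for full effect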
#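 Material: LMPTP-A; amount: 0.625 nM enzyme; doses: single 20 µM dose; times: reaction 50 min, room temperature, dark; technique: fluorescence intensity of OMFP turnover product; benchmarks: no-enzyme and uninhibited controls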
# Scp1 confirm: Scp-1 (human) inhibition, single-dose confirmed | shares compounds with Scp1 inh | recombinant SCP-1 catalytic domain, phosphate release, malachite green absorbance | inhibition, % at 20 µM | hit rate 61% among 2,500 | AID 540281;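 further: plate controls were DMSO with enzyme for no effect and buffer wells lacking enzyme for full effect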
# Scp-1 MG ctr: interferes with malachite green readout, flagging false Scp-1 hits; shares compounds with Scp1 inh; Colorimetric interference counterscreen, malachite green absorbance 630 nm; apparent inhibition (interference), % at 20 µM; 2,500 tested, under 10 active;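 further: compounds added after enzyme reaction finished so only phosphate colour detection is probed; plate controls were DMSO wells with completed Scp-1 reaction for no effect and substrate wells lacking enzyme for full effect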
# Scp-1 Tm shift: Scp-1 (human) binding by thermal shift; thermal shift relative to vanadate control, % at 40 µM; Recombinant SCP1, Sypro Orange thermal shift Tm; shares compounds with Scp1 inh; hit rate 25% among 1,500;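 active means substances whose mean melting-temperature shift, as a percentage of the reference inhibitor's shift, reaches about 5.3%, limit read from the data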;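 further: 0% = Tm of DMSO wells and 100% = Tm with sodium orthovanadate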
# * = called active by the depositor; . = not tested or not shown. Rows were chosen to be rich in hits. Some 2.4% of all compounds tested hit in one or more screens of this group.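 How the source made its calls, unless noted: active means inhibition of at least 30% at 20 µM; inactive means the rest.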
SMILES,STEP block,NadD block,Scp1 inh,DNMT1 block,SUMO1 PPI mod,LMPTP inh,Scp1 confirm,Scp-1 MG ctr,Scp-1 Tm shift
CC(C)(C)OC(=O)NCCCCCNC(=O)c1[nH]cnc1C(=O)Nc1ccccc1,3,6,-8,1,8,0,.,.,.
Cc1cc(NS(=O)(=O)c2ccccc2)c([N+](=O)[O-])cc1C,2,-6,-7,-1,-6,-1,.,.,.
CCn1nc(NS(=O)(=O)c2ccc(F)cc2)c2cc3cccc(C)c3nc21,8,7,-4,-3,-1,2,.,.,.
Cc1nc(SCC(=O)N2CCCCC2)c2c(C)c(C)sc2n1,2,1,-5,2,5,-1,.,.,.
CC1=CC(C)(C)[N+](C)(C)c2ccccc21,-2,14,72*,-2,4,-1,2,-9,.
COc1ccccc1C(=O)Nc1c2c(nn1-c1ccc(Cl)cc1)CS(=O)(=O)C2,3,-1,50*,8,-3,7,18,-17,.
CCOc1ccc(C=NNc2ccc(S(=O)(=O)Nc3ccccc3C(=O)O)cc2[N+](=O)[O-])cc1OC,98*,21,72*,-6,25,37,86*,-8,17*
Cn1c(NC(=O)COc2ccccc2)cc(=O)n(C)c1=O,2,4,9,-1,3,0,-13,-17,.
CC(=O)Nc1ccc2c(c1)C(C)(C)C(C)N2C (centres undefined),.,.,82*,.,.,.,-6,-11,.
Cc1cc(C)c2c(=O)[nH]c(SCC(=O)NCCc3ccccc3)nc2n1,0,8,67*,1,3,-2,-12,-12,.
CCc1cccc(NC(=O)CCCCCC2NC(=O)NC2C)c1 (centres undefined),-2,2,-7,1,2,-2,-19,-16,.
C#CCOCCOCCOCCNc1nc(N2CCN(C(=O)CCCCCCCCCCNC(=O)[C@H](CCCCN)n3cc(CCO)nn3)CC2)nc(N2CCN(C(=O)CCCCCCCCCCNC(=O)[C@H](CCCCN)n3cc(CCO)nn3)CC2)n1,-2,9,3,-102,-55,-9,.,.,.
COc1ccc(C2Nc3ccccc3NC3=C2C(=O)CC(C)(C)C3)cc1O (centres undefined),1,1,56*,21,-11,-1,-6,-20,.
Cc1cccc(C(=O)Oc2ccc(/C=N/NC(=O)c3cc(O)cc(O)c3)cc2)c1,63*,16,53*,69*,31,12,60*,-9,3
CSc1ccccc1NC(=O)CN(C)CC(=O)c1[nH]c(C)c(C(C)=O)c1C,-1,4,101*,3,-4,-1,-19,-24,.
CCN(CC)CCNC(C(=O)Nc1cc(C(F)(F)F)ccc1Cl)c1ccccc1 (centres undefined),-2,13,91*,3,3,-3,91*,-11,-6
O=C(CSc1ccc(-c2ccccc2)nn1)N1CCCc2ccccc21,2,-2,58*,2,1,1,1,-3,.
O=C(O)CCCCCNC(=O)c1cccc(Br)c1,-1,1,-2,0,0,-1,.,.,.
c1cncc(CN=C2Nc3ccccc3CS2)c1,0,-2,69*,3,3,0,-12,-12,.
CCOC(=O)C1=C(C)N(c2ccc(C)c(C)c2)C(=O)/C1=C\c1ccco1,2,7,-15,4,-4,3,.,.,.
COC(=O)c1ccc(N)cc1O,0,-2,12,1,1,1,.,.,.

# Screens: PubChem BioAssay, Sanford-Burnham Center for Chemical Genomics
